# Measurements published in ChEMBL document CHEMBL1914423, “New imidazo[2,1-b]thiazole derivatives: synthesis, in vitro anticancer evaluation, and in silico studies” (Eur J Med Chem, 2011).
# System: not listed separately
# Test: Antiproliferative activity against human A375P cells after 48 hrs by MTT assay
# Assay type: functional, cell-based
# Conditions: not given
# Outline: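 A375P cells in DMEM with 10% FBS at 37 °C, 5% CO2. Seeded at 5×10³ cells/well, held 24 h, then treated with 12-point 3-fold serial dilutions for 48 h. Viability by MTT reduction. IC50 values are means of triplicate experiments.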
row,SMILES,IC50
1,O=C(NCCNc1nccc(-c2c(-c3cccc(O)c3)nc3sccn23)n1)Nc1cccc(C(F)(F)F)c1,4.2 µM

# System: HL-60(TB)
# Test: Anticancer activity against human HL-60(TB) cells assessed as cell growth at 10^-5 M after 48 hrs by SRB assay
# Assay type: functional
# Conditions: HL-60, 48 h, read-out: Activity
# Outline: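 NCI-60 single-dose screen. Cells in RPMI 1640 with 5% FBS and 2 mM L-glutamine were plated at 5000–40,000 cells/well and preincubated 24 h at 37 °C before one compound concentration. Time-zero plates were TCA-fixed at drug addition. For suspension cells, settled cells were fixed with cold TCA, then SRB-stained and read at 515 nm. Percent growth was calculated from time-zero, control and treated absorbances.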
row,SMILES,growth at 10 µM
1,O=C(NCCNc1nccc(-c2c(-c3cccc(O)c3)nc3sccn23)n1)Nc1cccc(C(F)(F)F)c1,36.4%

# System: K562
# Test: Anticancer activity against human K562 cells assessed as cell growth at 10^-5 M after 48 hrs by SRB assay
# Assay type: functional
# Conditions: K562, 48 h, read-out: Activity
# Outline: (§1)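 NCI-60 single-dose screen at one concentration. Cells grown in RPMI 1640 with 5% FBS and 2 mM L-glutamine, plated at 5000–40,000 cells/well, and pre-incubated 24 h at 37 °C in 5% CO2 before DMSO-dissolved drug was added. Cells fixed with TCA, SRB-stained, absorbance read at 515 nm. Percent growth calculated against time-zero and untreated control plates.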
row,SMILES,growth at 10 µM
1,O=C(NCCNc1nccc(-c2c(-c3cccc(O)c3)nc3sccn23)n1)Nc1cccc(C(F)(F)F)c1,70.6%

# System: MOLT-4
# Test: Anticancer activity against human MOLT4 cells assessed as cell growth at 10^-5 M after 48 hrs by SRB assay
# Assay type: functional
# Conditions: MOLT-4, 48 h, read-out: Activity
row,SMILES,growth at 10 µM
1,O=C(NCCNc1nccc(-c2c(-c3cccc(O)c3)nc3sccn23)n1)Nc1cccc(C(F)(F)F)c1,59.8%

# System: SR
# Test: Anticancer activity against human SR cells assessed as cell growth at 10^-5 M after 48 hrs by SRB assay
# Assay type: functional
# Conditions: read-out: Activity
# Outline: (§2)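 NCI-60 single-dose screen: cells in RPMI 1640 with 5% FBS and 2 mM L-glutamine, plated at 5000–40,000 cells/well by doubling time, and preincubated 24 h at 37 °C. Compound given at one concentration from DMSO stock. Cells TCA-fixed and SRB-stained, absorbance at 515 nm. Percent growth relative to time-zero and untreated controls; inhibition % = 100 − growth %.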
row,SMILES,growth at 10 µM
1,O=C(NCCNc1nccc(-c2c(-c3cccc(O)c3)nc3sccn23)n1)Nc1cccc(C(F)(F)F)c1,59.2%

# System: A549
# Test: Anticancer activity against human A549 cells assessed as cell growth at 10^-5 M after 48 hrs by SRB assay
# Assay type: functional
# Conditions: A549, 48 h, read-out: Activity
# Outline: as §1
row,SMILES,growth at 10 µM
1,O=C(NCCNc1nccc(-c2c(-c3cccc(O)c3)nc3sccn23)n1)Nc1cccc(C(F)(F)F)c1,39.3%

# System: NCI-H460
# Test: Anticancer activity against human NCI-H460 cells assessed as cell growth at 10^-5 M after 48 hrs by SRB assay
# Assay type: functional
# Conditions: NCI-H460, 48 h, read-out: Activity
row,SMILES,growth at 10 µM
1,O=C(NCCNc1nccc(-c2c(-c3cccc(O)c3)nc3sccn23)n1)Nc1cccc(C(F)(F)F)c1,80.1%

# System: COLO 205
# Test: Anticancer activity against human COLO205 cells assessed as cell growth at 10^-5 M after 48 hrs by SRB assay
# Assay type: functional
# Conditions: COLO 205, 48 h, read-out: Activity
# Outline: as §1
row,SMILES,growth at 10 µM
1,O=C(NCCNc1nccc(-c2c(-c3cccc(O)c3)nc3sccn23)n1)Nc1cccc(C(F)(F)F)c1,53.2%

# System: HCC 2998
# Test: Anticancer activity against human HCC2998 cells assessed as cell growth at 10^-5 M after 48 hrs by SRB assay
# Assay type: functional
# Conditions: HCC 2998, 48 h, read-out: Activity
# Outline: as §1
row,SMILES,growth at 10 µM
1,O=C(NCCNc1nccc(-c2c(-c3cccc(O)c3)nc3sccn23)n1)Nc1cccc(C(F)(F)F)c1,23%

# System: SW-620
# Test: Anticancer activity against human SW620 cells assessed as cell growth at 10^-5 M after 48 hrs by SRB assay
# Assay type: functional
# Conditions: SW-620, 48 h, read-out: Activity
# Outline: as §2
row,SMILES,growth at 10 µM
1,O=C(NCCNc1nccc(-c2c(-c3cccc(O)c3)nc3sccn23)n1)Nc1cccc(C(F)(F)F)c1,30.3%

# System: SF-295
# Test: Anticancer activity against human SF295 cells assessed as cell growth at 10^-5 M after 48 hrs by SRB assay
# Assay type: functional
# Conditions: SF-295, 48 h, read-out: Activity
row,SMILES,growth at 10 µM
1,O=C(NCCNc1nccc(-c2c(-c3cccc(O)c3)nc3sccn23)n1)Nc1cccc(C(F)(F)F)c1,75.5%

# System: SNB-19
# Test: Anticancer activity against human SNB19 cells assessed as cell growth at 10^-5 M after 48 hrs by SRB assay
# Assay type: functional
# Conditions: SNB-19, 48 h, read-out: Activity
row,SMILES,growth at 10 µM
1,O=C(NCCNc1nccc(-c2c(-c3cccc(O)c3)nc3sccn23)n1)Nc1cccc(C(F)(F)F)c1,89.5%

# System: M14
# Test: Anticancer activity against human M14 cells assessed as cell growth at 10^-5 M after 48 hrs by SRB assay
# Assay type: functional
# Conditions: M14, 48 h, read-out: Activity
# Outline: as §1
row,SMILES,growth at 10 µM
1,O=C(NCCNc1nccc(-c2c(-c3cccc(O)c3)nc3sccn23)n1)Nc1cccc(C(F)(F)F)c1,-21.7%

# System: MDA-MB-435
# Test: Anticancer activity against human MDA-MB-435 cells assessed as cell growth at 10^-5 M after 48 hrs by SRB assay
# Assay type: functional
# Conditions: MDA-MB-435, 48 h, read-out: Activity
row,SMILES,growth at 10 µM
1,O=C(NCCNc1nccc(-c2c(-c3cccc(O)c3)nc3sccn23)n1)Nc1cccc(C(F)(F)F)c1,-3.01%

# System: SK-MEL-28
# Test: Anticancer activity against human SK-MEL-28 cells assessed as cell growth at 10^-5 M after 48 hrs by SRB assay
# Assay type: functional
# Conditions: SK-MEL-28, 48 h, read-out: Activity
row,SMILES,growth at 10 µM
1,O=C(NCCNc1nccc(-c2c(-c3cccc(O)c3)nc3sccn23)n1)Nc1cccc(C(F)(F)F)c1,48.8%

# System: SK-MEL-5
# Test: Anticancer activity against human SK-MEL-5 cells assessed as cell growth at 10^-5 M after 48 hrs by SRB assay
# Assay type: functional
# Conditions: SK-MEL-5, 48 h, read-out: Activity
row,SMILES,growth at 10 µM
1,O=C(NCCNc1nccc(-c2c(-c3cccc(O)c3)nc3sccn23)n1)Nc1cccc(C(F)(F)F)c1,53.5%

# System: UACC-257
# Test: Anticancer activity against human UACC257 cells assessed as cell growth at 10^-5 M after 48 hrs by SRB assay
# Assay type: functional
# Conditions: UACC-257, 48 h, read-out: Activity
# Outline: as §2
row,SMILES,growth at 10 µM
1,O=C(NCCNc1nccc(-c2c(-c3cccc(O)c3)nc3sccn23)n1)Nc1cccc(C(F)(F)F)c1,25.3%

# System: UACC-62
# Test: Anticancer activity against human UACC62 cells assessed as cell growth at 10^-5 M after 48 hrs by SRB assay
# Assay type: functional
# Conditions: UACC-62, 48 h, read-out: Activity
# Outline: as §2
row,SMILES,growth at 10 µM
1,O=C(NCCNc1nccc(-c2c(-c3cccc(O)c3)nc3sccn23)n1)Nc1cccc(C(F)(F)F)c1,29.4%

# System: IGROV-1
# Test: Anticancer activity against human IGROV1 cells assessed as cell growth at 10^-5 M after 48 hrs by SRB assay
# Assay type: functional
# Conditions: IGROV-1, 48 h, read-out: Activity
# Outline: as §1
row,SMILES,growth at 10 µM
1,O=C(NCCNc1nccc(-c2c(-c3cccc(O)c3)nc3sccn23)n1)Nc1cccc(C(F)(F)F)c1,65.6%

# System: OVCAR-4
# Test: Anticancer activity against human OVCAR4 cells assessed as cell growth at 10^-5 M after 48 hrs by SRB assay
# Assay type: functional
# Conditions: OVCAR-4, 48 h, read-out: Activity
row,SMILES,growth at 10 µM
1,O=C(NCCNc1nccc(-c2c(-c3cccc(O)c3)nc3sccn23)n1)Nc1cccc(C(F)(F)F)c1,110%

# System: NCI/ADR-RES
# Test: Anticancer activity against human NCI/ADR-RES cells assessed as cell growth at 10^-5 M after 48 hrs by SRB assay
# Assay type: functional
# Conditions: read-out: Activity
row,SMILES,growth at 10 µM
1,O=C(NCCNc1nccc(-c2c(-c3cccc(O)c3)nc3sccn23)n1)Nc1cccc(C(F)(F)F)c1,108%

# System: CAKI-1
# Test: Anticancer activity against human Caki1 cells assessed as cell growth at 10^-5 M after 48 hrs by SRB assay
# Assay type: functional
# Conditions: CAKI-1, 48 h, read-out: Activity
# Outline: as §1
row,SMILES,growth at 10 µM
1,O=C(NCCNc1nccc(-c2c(-c3cccc(O)c3)nc3sccn23)n1)Nc1cccc(C(F)(F)F)c1,90.3%

# System: RXF 393
# Test: Anticancer activity against human RXF393 cells assessed as cell growth at 10^-5 M after 48 hrs by SRB assay
# Assay type: functional
# Conditions: RXF 393, 48 h, read-out: Activity
row,SMILES,growth at 10 µM
1,O=C(NCCNc1nccc(-c2c(-c3cccc(O)c3)nc3sccn23)n1)Nc1cccc(C(F)(F)F)c1,26.2%

# System: SN12C
# Test: Anticancer activity against human SN12C cells assessed as cell growth at 10^-5 M after 48 hrs by SRB assay
# Assay type: functional
# Conditions: read-out: Activity
row,SMILES,growth at 10 µM
1,O=C(NCCNc1nccc(-c2c(-c3cccc(O)c3)nc3sccn23)n1)Nc1cccc(C(F)(F)F)c1,70.7%

# System: PC-3
# Test: Anticancer activity against human PC3 cells assessed as cell growth at 10^-5 M after 48 hrs by SRB assay
# Assay type: functional
# Conditions: PC-3, 48 h, read-out: Activity
row,SMILES,growth at 10 µM
1,O=C(NCCNc1nccc(-c2c(-c3cccc(O)c3)nc3sccn23)n1)Nc1cccc(C(F)(F)F)c1,26.7%

# System: MDA-MB-468
# Test: Anticancer activity against human MDA-MB-468 cells assessed as cell growth at 10^-5 M after 48 hrs by SRB assay
# Assay type: functional
# Conditions: MDA-MB-468, 48 h, read-out: Activity
row,SMILES,growth at 10 µM
1,O=C(NCCNc1nccc(-c2c(-c3cccc(O)c3)nc3sccn23)n1)Nc1cccc(C(F)(F)F)c1,-40.6%

# System: RPMI-8226
# Test: Anticancer activity against human RPMI8226 cells after 48 hrs by SRB assay
# Assay type: functional
# Conditions: RPMI-8226, 48 h
SMILES,GI50,LC50,TGI
O=C(NCCNc1nccc(-c2c(-c3cccc(O)c3)nc3sccn23)n1)Nc1cccc(C(F)(F)F)c1,2.52 µM,> 100 µM,5.46 µM
